The target of experiment [1] is T1, Phenylalanine--tRNA ligase alpha subunit (Staphylococcus aureus, UniProt P68849).
T1 sequence (P68849 whole entry): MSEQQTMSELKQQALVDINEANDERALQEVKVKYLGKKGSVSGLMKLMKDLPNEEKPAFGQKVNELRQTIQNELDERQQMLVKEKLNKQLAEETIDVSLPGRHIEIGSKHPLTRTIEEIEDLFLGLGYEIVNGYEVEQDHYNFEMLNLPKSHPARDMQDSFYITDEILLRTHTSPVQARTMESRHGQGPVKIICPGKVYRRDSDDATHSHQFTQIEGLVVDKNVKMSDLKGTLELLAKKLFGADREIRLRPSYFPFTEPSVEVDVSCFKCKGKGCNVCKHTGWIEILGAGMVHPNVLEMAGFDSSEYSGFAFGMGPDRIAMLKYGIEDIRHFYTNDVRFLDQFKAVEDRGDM
Put plainly: Inhibitory concentration against Staphylococcus aureus Phenylalanyl-tRNA synthetase. In outline:
(§1)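 Recombinant bacterial FRS (S. aureus WCUH29 enzyme cloned and overexpressed in E. coli; S. pneumoniae and H. influenzae enzymes overexpressed and purified the same way). IC50 from the full aminoacylation reaction with SPA read-out. Phenylalanine was held at the Km of each enzyme.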

The target of experiment [2] is T2, Phenylalanine--tRNA ligase alpha subunit (Haemophilus influenzae (strain ATCC 51907 / DSM 11121 / KW20 / Rd), UniProt P43819). Put plainly: Inhibitory concentration against Haemophilus influenzae Phenylalanyl-tRNA synthetase. In short, it runs like this: as §1
Experiment [3] has as its target T3, Phenylalanine--tRNA ligase alpha subunit (Streptococcus pneumoniae serotype 4 (strain ATCC BAA-334 / TIGR4), UniProt Q97S36).
T3 sequence (Q97S36 whole entry): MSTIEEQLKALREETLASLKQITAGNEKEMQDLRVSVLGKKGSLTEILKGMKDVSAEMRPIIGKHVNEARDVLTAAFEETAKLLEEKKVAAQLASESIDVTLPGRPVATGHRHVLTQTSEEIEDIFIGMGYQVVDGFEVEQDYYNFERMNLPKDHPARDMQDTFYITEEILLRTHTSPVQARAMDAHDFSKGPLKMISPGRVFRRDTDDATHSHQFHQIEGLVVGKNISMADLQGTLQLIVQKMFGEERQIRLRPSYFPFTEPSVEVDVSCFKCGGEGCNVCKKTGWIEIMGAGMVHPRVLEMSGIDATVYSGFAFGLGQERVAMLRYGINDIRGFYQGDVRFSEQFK
The experiment can be described thus: Inhibitory concentration against Streptococcus pneumoniae Phenylalanyl-tRNA synthetase. In outline:
as §1

Experiment [4] has as its target T4, Phenylalanine--tRNA ligase, mitochondrial (Rattus norvegicus, UniProt Q6AYQ3).
T4 sequence (Q6AYQ3 whole entry): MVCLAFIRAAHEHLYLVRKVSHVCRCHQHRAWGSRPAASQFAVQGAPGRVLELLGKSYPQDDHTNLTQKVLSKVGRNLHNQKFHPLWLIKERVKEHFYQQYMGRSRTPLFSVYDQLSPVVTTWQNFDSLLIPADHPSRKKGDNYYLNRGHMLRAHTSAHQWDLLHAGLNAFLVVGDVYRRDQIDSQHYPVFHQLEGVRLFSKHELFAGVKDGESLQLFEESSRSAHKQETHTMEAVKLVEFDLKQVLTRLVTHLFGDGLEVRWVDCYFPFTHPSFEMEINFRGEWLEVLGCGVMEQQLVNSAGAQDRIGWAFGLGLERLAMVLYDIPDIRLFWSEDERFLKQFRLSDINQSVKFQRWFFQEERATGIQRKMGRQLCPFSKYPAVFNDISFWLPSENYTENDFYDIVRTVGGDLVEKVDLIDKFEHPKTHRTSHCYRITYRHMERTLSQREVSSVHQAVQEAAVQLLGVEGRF
Put plainly: Inhibitory concentration against Phenylalanyl-tRNA synthetase from rat liver. In short, it runs like this:
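Mammalian FRS isolated from rat liver; IC50 determined to assess selectivity against the bacterial enzyme.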

Experiment [5] deals with T1, Phenylalanine--tRNA ligase alpha subunit. Put plainly: Inhibitory concentration against […] Phenylalanyl-tRNA synthetase. In short, it runs like this: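 Recombinant S. aureus WCUH29 FRS, cloned and overexpressed in E. coli, then purified. IC50 measured in the full aminoacylation reaction with SPA readout. Phenylalanine set at the enzyme's Km.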
Experiment [6] concerns the target T2, Phenylalanine--tRNA ligase alpha subunit. Put plainly: Inhibitory concentration against Haemophilus influenzae Phenylalanyl-tRNA synthetase; NI=no inhibition at 300 nM. In outline: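 Recombinant FRS from the named species, overexpressed in E. coli and purified. IC50 measured in the full aminoacylation reaction with SPA readout. Phenylalanine set at the Km of each enzyme.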

Results on 49 compounds are retold here after ChEMBL document CHEMBL1144382, “Discovery and optimisation of potent, selective, ethanolamine inhibitors of bacterial phenylalanyl tRNA synthetase” (Bioorg Med Chem Lett, 2005).

A value given as a limit tells only on which side of the number the result lay.

T2 sequence (P43819 whole entry): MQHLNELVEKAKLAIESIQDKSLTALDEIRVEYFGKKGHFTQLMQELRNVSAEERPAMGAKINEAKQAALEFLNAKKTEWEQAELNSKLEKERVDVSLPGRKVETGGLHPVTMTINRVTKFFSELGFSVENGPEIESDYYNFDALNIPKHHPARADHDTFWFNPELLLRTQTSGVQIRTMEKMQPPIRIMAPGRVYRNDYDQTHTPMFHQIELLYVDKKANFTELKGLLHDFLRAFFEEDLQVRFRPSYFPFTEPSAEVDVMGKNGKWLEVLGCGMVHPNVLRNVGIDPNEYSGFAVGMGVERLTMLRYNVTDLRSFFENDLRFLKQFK

With `OC(CNCc1ccccc1OC(F)F)c1cccc(C(F)(F)F)c1` (stereo not given), in experiment [1], the IC50 is 260 nM. Regarding `Cc1ccccc1CNCC(O)c1cccc(C(F)(F)F)c1` (stereo not given), the half-maximal inhibitory concentration (IC50) in experiment [1] came to 790 nM. As for `COc1ccccc1CNCC(O)c1cccc(Br)c1` (stereo not given), in experiment [1], the IC50 came to 110 nM. Turning to `OCCOc1ccccc1CNC[C@H](O)c1cc(Br)cs1`, the IC50 in experiment [1], in experiment [2] and in experiment [3] was over 1000 nM each time.

In experiment [1], `COc1ccccc1CNCC(O)c1cc(C(F)(F)F)ccc1C(F)(F)F` (stereo not given) showed a half-inhibitory concentration (IC50) of over 10000 nM.

`OCCOc1ccccc1CNCC(O)c1cc(Br)cs1` (stereo not given) came in with a half-maximal inhibitory concentration (IC50) in experiment [1] of 8 nM. For the compound `O=C(O)c1ccccc1CNCC(O)c1cccc(C(F)(F)F)c1` (stereo not given), the half-maximal inhibitory concentration (IC50) in experiment [1] worked out at 2500 nM. On the same count and under the same terms, with `OC(CNCc1ccccc1OCc1ccccn1)c1cc(Br)cs1` (stereo not given) the figure was 43 nM.

With `OC(CNCc1ccccc1OCc1ccccc1)c1cccc(I)c1` (stereo not given), in experiment [1], the IC50 amounted to 32 nM. This IC50 and that of the compound before are within 1.5-fold of each other. Same read-out and setting: with `COc1ccccc1CNCC(O)c1cccc(C)c1` (stereo not given) the figure was 110 nM. Same read-out and setting: with `OC(CNCc1ccccc1OCCN1CCOCC1)c1cc(Br)cs1` (stereo not given) the figure was 18 nM. On to `OC(CNCc1ccccc1OCc1ccccc1)c1cc(Br)cs1` (stereo not given), for which the half-inhibitory concentration (IC50) came to 10 nM in experiment [1], 1500 nM in experiment [2] and 280 nM in experiment [3].

`OC(CNCc1ccccc1Oc1ccccc1)c1cc(Br)cs1` (stereo not given) came in with a half-inhibitory concentration (IC50) in experiment [1] of 120 nM.

In experiment [1], `CN(CCO)C(=O)CCCOc1ccccc1CNCC(O)c1cc(Br)cs1` (stereo not given) displayed a half-maximal inhibitory concentration (IC50) of 26 nM. Still for that read-out and setting: with `O=C(O)CCCOc1ccccc1CNCC(O)c1cc(Br)cs1` (stereo not given) the figure was 43 nM. For the compound `OCCOc1ccccc1CNC[C@@H](O)c1cc(Br)cs1`, the IC50 in experiment [1] came out at 3.7 nM; in experiment [2] it was 56 nM; in experiment [3], 190 nM.

`OC(CNCc1ccccc1OCc1ccccc1)c1cc(C(F)(F)F)cc(C(F)(F)F)c1` (stereo not given): the IC50 in experiment [1] was over 10000 nM. Same read-out and setting: with `O=C1c2ccccc2C(=O)N1CCCCOc1ccccc1CNCC(O)c1cc(Br)cs1` (stereo not given) the figure was 69 nM. On the same count and under the same terms, with `CNC(=O)CNC(=O)COc1ccccc1CNCC(O)c1cc(Br)cs1` (stereo not given) the figure was 120 nM; with `Oc1ccccc1CNCC(O)c1cccc(C(F)(F)F)c1` (stereo not given), 100 nM; with `O=C1c2ccccc2C(=O)N1CCOc1ccccc1CNCC(O)c1cc(Br)cs1` (stereo not given), 250 nM. Same read-out and setting: with `COc1ccccc1CNCC(O)c1ccc(C(F)(F)F)cc1` (stereo not given) the figure was over 10000 nM; with `C=CCOc1ccccc1CNCC(O)c1cccc(C(F)(F)F)c1` (stereo not given), 58 nM. Regarding `OC(CNCc1ccccc1OCc1ccncc1)c1cc(Br)cs1` (stereo not given), the concentration for half-maximal inhibition (IC50) in experiment [1] worked out at 16 nM; in experiment [4], 90000 nM.

On to `OC(CNCc1ccccc1OCc1nc2ccccc2[nH]1)c1cc(Br)cs1` (stereo not given), for which the IC50 in experiment [1] was 26 nM; in experiment [2] it was 150 nM; in experiment [3], 250 nM. `OC(CNCc1ccccc1)c1cccc(C(F)(F)F)c1` (stereo not given): the values for the IC50 in experiment [1], in experiment [5] and in experiment [6] were 160 nM, 160 nM and “No inhibition”, respectively. `OCc1cccc(C(O)CNCc2ccccc2OCc2ccccc2)c1` (stereo not given) yielded a half-maximal inhibitory concentration (IC50) in experiment [1] of 570 nM. On the same count and under the same terms, with `COc1ccccc1CNCC(O)c1cc(Br)cs1` (stereo not given) the figure was 50 nM.

`NCCCCOc1ccccc1CNCC(O)c1cc(Br)cs1` (stereo not given): the half-inhibitory concentration (IC50) in experiment [1] was 22 nM.

In turn, `COc1ccccc1CNCC(O)c1cccc(C(F)(F)F)c1` (stereo not given) displayed a half-maximal inhibitory concentration (IC50) in experiment [1] of 160 nM. Still for that read-out and setting: with `CNC(=O)CNC(=O)CCOc1ccccc1CNCC(O)c1cc(Br)cs1` (stereo not given) the figure was 36 nM; with `COCOc1ccccc1CNCC(O)c1cc(Br)cs1` (stereo not given), 35 nM.

As for `CNC(=O)CNC(=O)CCCOc1ccccc1CNCC(O)c1cc(Br)cs1` (stereo not given), the IC50 in experiment [1] amounted to 30 nM. The same measure, in the same setting: with `COc1cccc(C(O)CNCc2ccccc2OCc2ccccc2)c1` (stereo not given) the figure was 83 nM; with `OC(CNCc1ccccc1OCc1ccccc1)c1cccc(C(F)(F)F)c1` (stereo not given), 50 nM.

In experiment [1], `C=CCOc1ccccc1CNCC(O)c1cc(Br)cs1` (stereo not given) had an IC50 of 18 nM. On the same count and under the same terms, with `OC(CNCc1ccccc1OCc1ccccc1)c1cccc(Cl)c1` (stereo not given) the figure was 31 nM. Regarding `CS(=O)(=O)c1ccc(COc2ccccc2CNCC(O)c2cc(Br)cs2)cc1` (stereo not given), the IC50 in experiment [1] came out at 26 nM. Still for that read-out and setting: with `O=C(O)CCOc1ccccc1CNCC(O)c1cc(Br)cs1` (stereo not given) the figure was 58 nM. Still for that read-out and setting: with `CCNC(=O)COc1ccccc1CNCC(O)c1cc(Br)cs1` (stereo not given) the figure was 32 nM; with `NC(=O)COc1ccccc1CNCC(O)c1cc(Br)cs1` (stereo not given), 42 nM. On the same count and under the same terms, with `OC(CNCc1ccccc1OCc1cccnc1)c1cc(Br)cs1` (stereo not given) the figure was 18 nM; with `CN(CCO)C(=O)CCOc1ccccc1CNCC(O)c1cc(Br)cs1` (stereo not given), 25 nM; with `N#CCOc1ccccc1CNCC(O)c1cc(Br)cs1` (stereo not given), 49 nM. The compound `COc1ccccc1CNCC(O)c1cccc(OC(F)(F)F)c1` (stereo not given) displayed an IC50 in experiment [1] of 190 nM. Still for that read-out and setting: with `COc1ccccc1CNCC(O)c1ccccc1C(F)(F)F` (stereo not given) the figure was over 10000 nM. Still for that read-out and setting: with `CN(CCO)C(=O)COc1ccccc1CNCC(O)c1cc(Br)cs1` (stereo not given) the figure was 110 nM; with `NCCOc1ccccc1CNCC(O)c1cc(Br)cs1` (stereo not given), 220 nM. On the same count and under the same terms, with `COc1ccccc1CNCC(O)c1cccc(OCc2ccccc2)c1` (stereo not given) the figure was over 10000 nM.
